High-throughput results: PubChem, several laboratories
The list is not random: actives were taken first. Their share in the collection is about 3%.
Granule exo inh – blocks lytic granule exocytosis; TALL-104 LAMP-1 surface exposure, flow cytometry; cells stimulated with thapsigargin and PMA; inhibition, % at 10 µM; AID 651702; 360,000 tested, 0.66% active;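 active = inhibition above about 55%, limit read from the data; inconclusive = no clear call, values can overlap the other calls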
DSG3 Ab inh – human desmoglein-3 autoantibody binding inhibition; binding (percent of control), % at 10 µM; 310,000 tested, 0.48% active; AID 588358; P32926; DSG3-coupled beads, scFv-anti-DSG3-GFP binding, flow cytometry; active compounds read low;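 active = binding more than 3 SD below its plate's average and above zero; inconclusive = below that plate limit but binding exactly zero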;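 also: hits lower antibody fragment binding to DSG3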
H9c2 protect – protects H9c2 cardiomyocytes from peroxide injury | H2O2 injury protection, ATPLite, 2 h | protection from H2O2 cell death, % at 20 µM | 360,000 tested, 0.63% active | AID 588492;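 active = compounds giving at least 50% protection of heart cells from peroxide-induced death in the single-dose screen, raw or plate-pattern-corrected value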
SENP1 inh – inhibitors of human SENP1 SUMO protease catalytic domain; Q9P0U3; recombinant SENP1 catalytic domain, CyPet-SUMO1-YPet FRET cleavage; inhibition, % at 10 µM; 360,000 tested, 0.21% active; AID 624204;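 active = inhibition at least 30% at 10 µM, raw YFP signal under a set limit, fluorescence ratio 0.5 to 1.5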
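system = hSENP1 catalytic domain, recombinant | reagent = SFCypet-SUMO1-SFYpet substrate at 25 nM | doses = one dose per compound, 10 µM, 0.5% DMSO | incubation = enzyme reaction for 50 min at room temperature, dark | measured by = FRET, CFP and YFP emission | controls = no-enzyme low, enzyme-DMSO high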
HNF4A DNA FP – change in binding of human HNF4 alpha to DNA; 360,000 tested, 0.3% active; HNF4a-FITC DNA binding, fluorescence polarization, 1 h; activity change, % at 10 µM; AID 1224865; in the data active = activity change above about 30%, passing the limit was not always enough
Target sequence (P41235 whole entry, looked up): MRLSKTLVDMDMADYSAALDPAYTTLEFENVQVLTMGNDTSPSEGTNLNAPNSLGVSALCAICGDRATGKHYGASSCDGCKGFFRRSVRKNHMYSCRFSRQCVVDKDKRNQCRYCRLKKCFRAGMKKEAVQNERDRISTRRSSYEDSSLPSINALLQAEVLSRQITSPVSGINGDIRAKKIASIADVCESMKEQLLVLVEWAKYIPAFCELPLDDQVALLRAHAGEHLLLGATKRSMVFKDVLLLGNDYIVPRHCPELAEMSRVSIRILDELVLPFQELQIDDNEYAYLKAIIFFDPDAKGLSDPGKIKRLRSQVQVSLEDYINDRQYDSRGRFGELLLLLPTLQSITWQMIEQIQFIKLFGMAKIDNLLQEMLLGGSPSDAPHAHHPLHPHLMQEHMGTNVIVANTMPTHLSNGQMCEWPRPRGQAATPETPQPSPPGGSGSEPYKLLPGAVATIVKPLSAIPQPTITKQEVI
Myeloid diff MLP – promotes myeloid progenitor differentiation; ER-HoxA9 myeloid progenitors, lysozyme-GFP differentiation, flow cytometry; calls only at 10 µM; 360,000 tested, 1% active;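 active = normalized GFP-positive differentiation at or above the plate's own cutoff, the solvent-only control mean plus 3 SD; inconclusive = no clear call, values can overlap the other calls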;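 also: cells exposed to compound for four days before flow analysis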
Of the large screens only hits and unclear results are named; the others gave an inactive call.

COc1ccc(-c2cc(=O)oc3c(C)c(OC(C)C(=O)Nc4ccc(CN5CCOCC5)cc4)ccc23)cc1 (centres undefined)	Myeloid diff MLP active
CNc1cncc(-c2cccc(OC)c2F)n1	none (no result: DSG3 Ab inh)
Cc1ccc(OCC(=O)OC(C)C(=O)NC2CCCCC2C)cc1C (centres undefined)	none
COCc1ccc(C(=O)N2CCCC(C(=O)c3ccc(Cl)cc3C)C2)o1 (centres undefined)	none
O=C(Oc1ccc(Cl)c2cccnc12)c1cccc([N+](=O)[O-])c1	H9c2 protect 64
O=C(CCl)N1c2ccccc2Oc2ccc3ccccc3c21	Myeloid diff MLP active
COC(=O)c1cn(C(=O)c2ccc(C)cc2)c2ccccc12	none
Cc1ccc(S(=O)(=O)CCC(=O)OCC(=O)Nc2cc(S(=O)(=O)N3CCOCC3)ccc2C)cc1	none
O=C(CSc1nncc2ccccc12)Nc1ccc(C(=O)O)cc1	none
CCN1C(=O)S/C(=C/c2ccc(Sc3nc4ccccc4[nH]3)o2)C1=O	HNF4A DNA FP 102
Cc1ccc2cc3c(NC(=O)c4cccnc4)nn(C)c3nc2c1	H9c2 protect 59
Nc1ccc2nc(-c3cccc(-c4nc5ccc(N)cc5[nH]4)n3)[nH]c2c1	Myeloid diff MLP active
COc1cccc2c1C(=O)C=C(C)C2=O	Granule exo inh 64, Myeloid diff MLP inconclusive
Cc1cc(Oc2ccccc2F)nc(NCc2ccccc2)n1	DSG3 Ab inh -3.2
N#C/C(=C/c1cccn1-c1cccc(C(=O)O)c1)c1ccc(Cl)cc1	Myeloid diff MLP active
O=C1C(c2ccc(F)cc2)N(Cc2ccc3c(c2)OCO3)C(=O)CN1C1CCCCCC1 (centres undefined)	none
Cc1[nH]c2ccccc2c1CCNC(=O)c1ccc2c(c1[N+](=O)[O-])C(=O)c1ccccc1C2=O	Myeloid diff MLP active
O=C(O)c1ccccc1-c1ccc(/C=C2\SC(=O)N(c3ccccc3)C2=O)o1	none
COC(=O)[C@H](C(C)C)N(Cc1ccccc1)S(=O)(=O)CCN1CCN(c2ccccc2)CC1	none
Cc1ccc2[nH]c(=O)c(CN(CCCN3CCOCC3)C(=O)Nc3ccc(Cl)cc3)cc2c1	H9c2 protect 50
CC(CNC(=O)COC(=O)c1cccnc1Cl)c1ccccc1 (centres undefined)	none
CCc1ccccc1NC(=O)CN1CCN(C(=O)CNC(=O)Cc2cccc3ccccc23)CC1	HNF4A DNA FP 34
COc1ccccc1-c1cc2nc(-c3ccccc3)cc(N3CCN(C(=O)c4ccco4)CC3)n2n1	H9c2 protect 55 (no result: DSG3 Ab inh)
CCN(CC)c1ccc(/C=C(\C#N)C(=O)NCc2ccccc2)cc1	HNF4A DNA FP 40.6
Cc1oc(-c2ccccc2)nc1C(=O)OCC(=O)NCc1ccc(Cl)cc1	none
O=C(/C=C/c1ccc(Cl)cc1)Nc1nccs1	Myeloid diff MLP active
O=C(COc1coc(CN2CCc3ccccc32)cc1=O)Nc1ccccc1	none
CCn1c(-c2csc(-c3ccccc3)n2)n[nH]c1=S	DSG3 Ab inh -34.0
COc1ccc(-c2csc(NC(C)=O)n2)cc1OC	DSG3 Ab inh inconclusive
COC1=CC(=O)c2nc(Cl)ccc2C1=O	Granule exo inh 85.8, Myeloid diff MLP inconclusive (no result: DSG3 Ab inh)
Cc1cccc(C(C(N)=O)c2ncc(C(F)(F)F)cc2Cl)c1 (centres undefined)	none
COc1ccc(N2CCN(C(=O)c3cc(=O)[nH]c4ccccc34)CC2)cc1	none
CCCCCC1CC(=O)C=C(C)C1C(=O)OC (centres undefined)	none
CN1CCc2nc(NC(=O)c3cccc(OC(F)F)c3)sc2C1	HNF4A DNA FP 49
Cc1ccc(-c2nc3c4ccccc4ccn3c2Cc2ccccc2C(F)(F)F)cc1	none (no result: DSG3 Ab inh, H9c2 protect)
O=C(NCCN1CCOCC1)c1cccc2c1C(=O)c1ccc(N3CCCC3)cc1S2(=O)=O	none
Fc1cccc(CSc2ncnc3c2oc2ccccc23)c1	none
CC(C)c1ccc(/C=N/Nc2cc(N3CCOCC3)nc(N3CCOCC3)n2)cc1	none
Cc1ccc2nc(-c3cccc(N)c3)[nH]c2c1	none
Cc1cc(C)c2c(c1)NC(C(=O)O)C1CC=CC21 (centres undefined)	Myeloid diff MLP active
O=C(NCc1ccccc1Br)c1cccs1	Myeloid diff MLP active (no result: DSG3 Ab inh)
Cc1nnc(SCC(=O)N(C2CCCCC2)C2CCS(=O)(=O)C2)n1N (centres undefined)	none
COc1ccc(/C=N/NC(=O)c2ccco2)cc1Cn1nc(C)c([N+](=O)[O-])c1C	DSG3 Ab inh -160
CCOc1ccc(C(=O)NC(=S)Nc2ccccc2N2CCOCC2)cc1Br	none
COCCNC(=S)N(CCc1c(C)[nH]c2ccc(C)cc12)Cc1ccco1	none
O=C(Nc1cc(S(=O)(=O)N2CCOCC2)ccc1N1CCCCC1)c1cc(-c2ccccn2)nc2ccccc12	H9c2 protect 64
C[C@H](CO)N1C[C@H](C)[C@@H](CN(C)C(=O)Nc2ccccc2)Oc2ccc(NC(=O)Nc3ccc(C(F)(F)F)cc3)cc2C1=O	none
OC(c1ccc(F)c(F)c1)c1nc(-c2ccc3c(c2)OCO3)cs1 (centres undefined)	none (no result: DSG3 Ab inh)
CCOC(=O)C1=C(c2ccccc2)NC(=O)NC1c1cc(Br)c(O)c(OC)c1 (centres undefined)	none
CCOc1ccc(CC(=O)Nc2c(C(N)=O)oc3ccc(Br)cc23)cc1OCC	H9c2 protect 78
COc1cccc(N=Cc2nc(-c3ccccc3)oc2OC(C)=O)c1	Granule exo inh 63.8
N#Cc1cc(Sc2ccccn2)c(Sc2ccccn2)cc1C#N	DSG3 Ab inh 72.6, Myeloid diff MLP inconclusive
COc1ccc(-c2cc3nc(C)cc(N4CCN(C(=O)c5ccoc5)CC4)n3n2)cc1	H9c2 protect 54
COc1ccc(C(OC(=O)c2cccs2)C(=O)NCC2CCCO2)cc1 (centres undefined)	none
O=C(/C=C/NNC(=O)c1ccccc1)c1ccc(Br)cc1	H9c2 protect 59
c1ccc(-c2c[n+]3c(n2-c2ccccc2)CCC3)cc1	Myeloid diff MLP active
S=C(Nc1ccc2[nH]ccc2c1)NC1CCCCC1	none (no result: DSG3 Ab inh)
CCN(CC)c1nc(Nc2ccc([N+](=O)[O-])cc2)nc(N(CC)CC)n1	Granule exo inh 107
CCCCCc1c(-c2cccc(Cl)c2)ncn1CCc1ccccc1OC	none (no result: DSG3 Ab inh, H9c2 protect)
COc1ccc(-n2c(=S)[nH]c3cc(C(=O)NCCCN4CCOCC4)ccc3c2=O)cc1OC	none
COc1ccc(/C=N/NC(=O)c2nc(-c3ccccc3)n(-c3ccccc3)n2)cc1	none
O=[N+]([O-])c1ccc(Sc2nc3ccccc3o2)c([N+](=O)[O-])c1	none
